pEC50: −log10 of the molar value. Calls of active or inactive are those of the source. The calls are words filed in the database; no cut-off is given here.
Legend:
Hepatitis B virus [1] = test: Antiviral activity against HBV infected in human HepG2.2.15 cells assessed as inhibition of intracellular viral RNA accumulation at 2 uM for 4 days by qPCR or qRT-PCR relative to control; assay type: functional, organism-based; conditions: HepG2 2.2.15
Summary of the method: (§1)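 HepAD38 or HepG2.2.15 cells were treated at 2 µM for 4 days, with medium replaced every 2 days. Intracellular and extracellular DNA and RNA were quantified by qPCR or qRT-PCR, and HBeAg and HBsAg by ELISA. Results were compared with DMSO vehicle as mean ± SD, using a two-tailed t-test.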

Hepatitis B virus [2] = test: Antiviral activity against HBV genotype D in hydrodynamic injection-based C57BL/6 mouse model of HBV infection assessed as inhibition of liver HBV DNA level at 50 mg/kg, po dosed twice daily for 7 days by real-time PCR analysis; assay type: functional, organism-based
[3] = Selectivity index, ratio of CC50 for cytotoxicity in human HepAD38 cells assessed as induction of cell killing to EC50 for antiviral activity against HBV infected in human HepAD38 cells assessed as reduction in viral DNA levels incubated for 6 days by PCR analysis; assay type: toxicity, cell-based; conditions: read-out: Ratio CC50/EC50
Hepatitis B virus [4] = test: Antiviral activity against HBV infected in human HepAD38 cells assessed as reduction in viral DNA levels incubated for 6 days by PCR analysis; assay type: functional, organism-based; conditions: HePAD38, 144 h
Hepatitis B virus [5] = test: Antiviral activity against HBV infected in human HepG2.A64 cells containing reverse transcriptase L180M/T184L/M204V mutant assessed as reduction in viral replication incubated for 6 days by PCR analysis; assay type: functional, organism-based; conditions: HepG2.A64, 144 h
Summary of the method: (§2)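 Wild-type HBV replication measured in HepAD38 and HepG2.2.15 cells, lamivudine/entecavir-resistant HBV in HepG2.A64 cells (rtL180M+rtT184L+rtM204V) and multidrug-resistant HBV in HepG2.1403F cells (rtL180M+rtM204V+rtS202G+rtN236T). Read-out is reduction of HBV DNA. EC50 is reported as mean ± SD.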

[6] = Cmax in C57BL/6 mouse blood at 100 mg/kg, po measured from 5 mins to 24 hrs by HPLC analysis; assay type: ADME, organism-based; parameters: dose 100 mg/kg, route oral
Summary of the method: (§3)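 Male C57BL/6 mice, n=3. Dosing 20 mg/kg i.v. or 100 mg/kg p.o. of parent; prodrug p.o. at 100 or 200 mg/kg. The parent compound was measured in blood/plasma and in liver from 5 min onward. Readouts were Cmax, Tmax, t1/2, CL, AUC and oral bioavailability.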

[7] = Half life in C57BL/6 mouse at 20 mg/kg, iv measured from 5 mins to 24 hrs by HPLC analysis; assay type: ADME, organism-based; conditions: in vivo; summary of the method: as §3
Hepatitis B virus [8] = test: Inhibition of HBsAg secretion in HBV infected human HepG2.2.15 cells at 2 uM for 4 days by ELISA; assay type: functional, organism-based; conditions: HepG2 2.2.15; summary of the method: as §1
[9] = AUC in C57BL/6 mouse plasma at 100 mg/kg, po measured from 5 mins to 24 hrs by HPLC analysis; assay type: ADME, organism-based; parameters: time upper 24 hr, dose 100 mg/kg, time lower 0.083 hr, route oral; summary of the method: as §3
[10] = Cytotoxicity in human HepAD38 cells assessed as induction of cell killing; assay type: cell-based
[11] = AUC in C57BL/6 mouse liver at 20 mg/kg, iv measured from 5 mins to 24 hrs by HPLC analysis; assay type: ADME, organism-based; parameters: time lower 0.083 hr, dose 20 mg/kg, time upper 24 hr, route intravenous; conditions: in vivo; summary of the method: as §3
[12] = Solubility in pH 6.8 phosphate buffer at 1 mg at 25 degC by HPLC analysis; assay type: physicochemical; conditions: BLD = below limit of detection
Summary of the method: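 Solubility determined in water or 0.067 M phosphate buffer at pH 5.8, 6.8 and 7.4. Values are reported in mg/mL; ND means below the detection limit.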

Hepatitis B virus [13] = test: Antiviral activity against HBV infected in human HepG2.2.15 cells assessed as inhibition of intracellular viral DNA accumulation at 2 uM for 4 days by qPCR or qRT-PCR relative to control; assay type: functional, organism-based; conditions: HepG2 2.2.15; summary of the method: as §1
Hepatitis B virus [14] = test: Antiviral activity against HBV infected in human HepAD38 cells assessed as inhibition of intracellular viral DNA accumulation at 2 uM for 4 days by qPCR or qRT-PCR relative to control; assay type: functional, organism-based; summary of the method: as §1
[15] = Tmax in C57BL/6 mouse blood at 100 mg/kg, po measured from 5 mins to 24 hrs by HPLC analysis; assay type: ADME, organism-based
Summary of the method: (§4)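 Male C57BL/6 mice, single oral dose of prodrug at 100 or 200 mg/kg; blood and liver levels of the parent compound measured over time; N=3; Tmax taken from the concentration–time profiles.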

Hepatitis B virus [16] = test: Antiviral activity against HBV infected in human HepAD38 cells assessed as inhibition of intracellular viral RNA accumulation at 2 uM for 4 days by qPCR or qRT-PCR relative to control; assay type: functional, organism-based; summary of the method: as §1
Hepatitis B virus [17] = test: Antiviral activity against HBV genotype D in hydrodynamic injection-based C57BL/6 mouse model of HBV infection assessed as inhibition of serum HBV DNA level at 50 mg/kg, po dosed twice daily for 7 days by real-time PCR analysis; assay type: functional, organism-based
Hepatitis B virus [18] = test: Antiviral activity against multidrug-resistant HBV infected in human HepG2.1403F cells assessed as reduction in viral replication incubated for 6 days by PCR analysis; assay type: functional, organism-based; conditions: 144 h; summary of the method: as §2
[19] = AUC in C57BL/6 mouse plasma at 20 mg/kg, iv measured from 5 mins to 24 hrs by HPLC analysis; assay type: ADME, organism-based; parameters: dose 20 mg/kg, time upper 24 hr, time lower 0.083 hr, route intravenous; summary of the method: as §3
[20] = Cytotoxicity in human HepG2 cells assessed as induction of cell killing; assay type: cell-based
[21] = Oral bioavailability in C57BL/6 mouse liver at 100 mg/kg measured from 5 mins to 24 hrs by HPLC analysis; assay type: ADME, organism-based; summary of the method: as §3
[22] = Cmax in C57BL/6 mouse liver at 100 mg/kg, po measured from 5 mins to 24 hrs by HPLC analysis; assay type: ADME, organism-based; parameters: dose 100 mg/kg, route oral; conditions: in vivo; summary of the method: as §3
[23] = Drug level in C57BL/6 mouse liver at 100 mg/kg, po measured after 5 mins by HPLC analysis; assay type: ADME, organism-based; conditions: in vivo
Hepatitis B virus [24] = test: Inhibition of HBsAg secretion in HBV infected human HepAD38 cells at 2 uM for 4 days by ELISA; assay type: functional, organism-based; summary of the method: as §1
Hepatitis B virus [25] = test: Antiviral activity against HBV genotype D in hydrodynamic injection-based C57BL/6 mouse model of HBV infection assessed as inhibition of liver HBV DNA level at 100 mg/kg, po dosed twice daily for 7 days by real-time PCR analysis; assay type: functional, organism-based
[26] = AUC in C57BL/6 mouse liver at 100 mg/kg, po measured from 5 mins to 24 hrs by HPLC analysis; assay type: ADME, organism-based; parameters: time 0.083-24 hr, dose 100 mg/kg, route oral; conditions: in vivo; summary of the method: as §3
[27] = Tmax in C57BL/6 mouse liver at 100 mg/kg, po measured from 5 mins to 24 hrs by HPLC analysis; assay type: ADME, organism-based; summary of the method: as §4
Hepatitis B virus [28] = test: Antiviral activity against HBV genotype D in hydrodynamic injection-based C57BL/6 mouse model of HBV infection assessed as inhibition of serum HBV DNA level at 100 mg/kg, po dosed twice daily for 7 days by real-time PCR analysis; assay type: functional, organism-based
Hepatitis B virus [29] = test: Antiviral activity against HBV infected in human HepG2.2.15 cells assessed as reduction in viral DNA levels incubated for 6 days by PCR analysis; assay type: functional, organism-based; conditions: HepG2 2.2.15, 144 h
Hepatitis B virus [30] = test: Antiviral activity against HBV genotype D in hydrodynamic injection-based C57BL/6 mouse model of HBV infection assessed as inhibition of HBV replication at 50 mg/kg, po dosed once daily for 7 days by real-time PCR analysis; assay type: functional, organism-based
[31] = Intrinsic clearance in mouse liver microsomes; assay type: ADME, Microsome; conditions: read-out: CLH
[32] = Clearance in C57BL/6 mouse at 20 mg/kg, iv measured from 5 mins to 24 hrs by HPLC analysis; assay type: ADME, organism-based; conditions: in vivo; summary of the method: as §3
Hepatitis B virus [33] = test: Antiviral activity against HBV genotype D in hydrodynamic injection-based C57BL/6 mouse model of HBV infection assessed as inhibition of liver HBV DNA level at 200 mg/kg, po dosed twice daily for 7 days by real-time PCR analysis; assay type: functional, organism-based
Hepatitis B virus [34] = test: Antiviral activity against HBV genotype D in hydrodynamic injection-based C57BL/6 mouse model of HBV infection assessed as inhibition of serum HBV DNA level at 200 mg/kg, po dosed twice daily for 7 days by real-time PCR analysis; assay type: functional, organism-based
Hepatitis B virus [35] = test: Antiviral activity against HBV genotype D in hydrodynamic injection-based C57BL/6 mouse model of HBV infection assessed as inhibition of HBV replication at 100 mg/kg, po dosed once daily for 7 days by real-time PCR analysis; assay type: functional, organism-based
[36] = Cytotoxicity in human HepG2 cells assessed as induction of cell killing
[37] = Stability in pH 7.4 buffer assessed as compound remaining level after 3 hrs at 37 degC by HPLC analysis; assay type: physicochemical; conditions: read-out: Stability
Summary of the method: (§5)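 Prodrug incubated in buffer (0.1 M HCl, pH 5.8, 6.8 or 7.4) at 37 °C; percent of compound remaining determined by HPLC; remaining percentage reported after 3 h, stability meaning no hydrolysis after 2 h.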

[38] = Stability in pH 5.8 buffer assessed as compound remaining level at 37 degC by HPLC analysis; assay type: physicochemical; summary of the method: as §5
[39] = Half life in mouse plasma by HPLC analysis; assay type: ADME, cell-free
Summary of the method: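 Prodrug incubated in plasma at 37 °C, with percent remaining determined by HPLC to derive half-life.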

[40] = Stability in pH 6.8 buffer assessed as compound remaining level at 37 degC by HPLC analysis; assay type: physicochemical; summary of the method: as §5

## Cc1cc(Nc2nn(C3CC3)c3cnc(S(=O)(=O)N4CCC(O)CC4)cc23)ccc1F
Hepatitis B virus [1]
  inhibition: Active
Hepatitis B virus [2]
  Activity: inactive
[3]
  selectivity ratio at 144 h: > 2940
Hepatitis B virus [4]
  pEC50: 7.47
Hepatitis B virus [5]
  pEC50: 9.60
[6]
  Cmax: 1190 nM
[7]
  half-life: 37.8 min
Hepatitis B virus [8]
  inhibition: inactive
[9]
  AUC: 1580 ng·h/mL
[10]
  CC50: > 100000 nM
[11]
  AUC: 62 nmol·h/g
[12]
  solubility: Bld
Hepatitis B virus [13]
  inhibition: Active
Hepatitis B virus [14]
  inhibition: Active
[15]
  Tmax: 30 min
Hepatitis B virus [16]
  inhibition: Active
Hepatitis B virus [17]
  Activity: inactive
Hepatitis B virus [18]
  pEC50: 9.48
[19]
  AUC: 2600 ng·h/mL
[20]
  CC50: > 100000 nM
[21]
  bioavailability: 12%
[22]
  Cmax: 32 nmol/g
[23]
  Drug uptake: > 10 nmol/g
Hepatitis B virus [24]
  inhibition: inactive
Hepatitis B virus [25]
  Activity: inactive
[26]
  AUC: 142 nmol·h/g
[27]
  Tmax: 30 min
Hepatitis B virus [28]
  Activity: inactive
Hepatitis B virus [29]
  pEC50: 8.46
Hepatitis B virus [30]
  Activity: inactive
[31]
  microsomal CLint: 10.3 µL/min/mg
[32]
  clearance: 2.33 mL/min

## Cc1cc(Nc2nn(C3CC3)c3cnc(S(=O)(=O)N4CCC(OC(=O)CN(C)C)CC4)cc23)ccc1F
Hepatitis B virus [2]
  Activity: Active
Hepatitis B virus [33]
  Activity: Active
Hepatitis B virus [17]
  Activity: Active
Hepatitis B virus [25]
  Activity: Active
Hepatitis B virus [28]
  Activity: Active
Hepatitis B virus [30]
  Activity: inactive
Hepatitis B virus [34]
  Activity: Active

## CC[C@@H](C)NS(=O)(=O)c1ccc(F)c(C(=O)Nc2ccc(F)c(F)c2)c1
[3]
  selectivity ratio at 144 h: 129
Hepatitis B virus [4]
  pEC50: 6.51
Hepatitis B virus [5]
  pEC50: 7.32
Hepatitis B virus [35]
  Activity: inactive
[36]
  CC50: 39800 nM
Hepatitis B virus [18]
  pEC50: 7.13
[20]
  CC50: 39800 nM
Hepatitis B virus [29]
  pEC50: 6.55

## Cc1cc(Nc2nn(C3CC3)c3cnc(S(=O)(=O)N4CCC(OC(=O)[C@H](C)N)CC4)cc23)ccc1F.O=C(O)C(F)(F)F
[37]
  remaining at 3 h: 55.6%
[38]
  Stability: 85.7%
[39]
  half-life: 31.2 min
[40]
  Stability: 80.2%

Source: ChEMBL document CHEMBL4602735, “Discovery of (1H-Pyrazolo[3,4-c]pyridin-5-yl)sulfonamide Analogues as Hepatitis B Virus Capsid Assembly Modulators by Conformation Constraint” (J Med Chem, 2020)
